In ChEMBL document CHEMBL1123106, “Synthesis and biological activity of modified peptide inhibitors of angiotensin-converting enzyme” (J Med Chem, 1985):
Blank lines part the entries; values can stand above or below the compound they belong to.

What was measured:
[1] = test system: Angiotensin-converting enzyme (Cavia porcellus); assay: In vitro inhibitory activity against Angiotensin I converting enzyme from unpurified guinea pig serum; No significant activity
Rattus norvegicus [2] = assay: % decrease in mean arterial pressure in conscious renal hypertensive rats at a dose of 3 mg/Kg, administered perorally at MAP 190 mm Hg; format: functional, Artery
Summary of the method: (§1)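 Conscious two-kidney, one-clip Goldblatt renal hypertensive rats (N = 3) were dosed orally at 3 or 30 mg/kg. Predose mean arterial pressure was about 190 mmHg. The read-out is % decrease in mean arterial pressure. N marks no significant lowering of arterial pressure at that dose.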

Rattus norvegicus [3] = assay: % decrease in mean arterial pressure in conscious renal hypertensive rats at a dose of 30 mg/Kg, administered perorally at MAP 190 mmHg; format: functional, Artery
Summary of the method: as §1

Rattus norvegicus [4] = assay: % decrease in mean arterial pressure in conscious renal hypertensive rats at a dose of 3 mg/Kg, administered perorally at MAP 190 mmHg; format: functional, Artery
Summary of the method: as §1

Rattus norvegicus [5] = assay: % Decrease in mean arterial pressure in conscious renal hypertensive rats at a dose of 30 mg/Kg, administered perorally at MAP 190 mmHg; format: functional, Artery
Summary of the method: as §1

Rattus norvegicus [6] = assay: % Decrease in mean arterial pressure in conscious renal hypertensive rats at a dose of 3 mg/Kg, administered perorally at MAP 190 mm Hg; N means no significant lowering of arterial pressure; format: functional, organism-based; conditions: Artery
Summary of the method: as §1

Rattus norvegicus [7] = assay: % decrease in mean arterial pressure in conscious renal hypertensive rats at a dose of 3 mg/Kg, administered perorally at MAP 190 mm Hg; N means no significant lowering of arterial pressure; format: functional, organism-based; conditions: Artery
Summary of the method: as §1

Rattus norvegicus [8] = assay: % Decrease in mean arterial pressure in conscious renal hypertensive rats at a dose of 3 mg/Kg, administered perorally at MAP 190 mmHg; format: functional, Artery
Summary of the method: as §1

IC50 [1]: No significant activity
SMILES: CC(SC(CCc1ccccc1)C(=O)O)C(=O)NC1(C(=O)O)CCCC1 (stereo not drawn)

SMILES: C[C@H](CS)C(=O)N1CCC[C@H]1C(=O)O [CAPTOPRIL]
Decrease in mean arterial pressure (Rattus norvegicus [2]): 49%

IC50 [1]: No significant activity
SMILES: CC(C(=O)N1CCC[C@H]1C(=O)O)S(=O)(=O)C(CCc1ccccc1)C(=O)O (stereo partly drawn)

SMILES: CCOC(=O)C(CCc1ccccc1)OC(C)C(=O)N1Cc2ccccc2CC1C(=O)O (stereo not drawn)
Decrease in mean arterial pressure (Rattus norvegicus [3]): 18% | Decrease in mean arterial pressure (Rattus norvegicus [4]): 8%

SMILES: CCOC(=O)[C@H](CCc1ccccc1)N[C@@H](C)C(=O)N1CCC[C@H]1C(=O)O
Decrease in mean arterial pressure (Rattus norvegicus [2]): 55%

SMILES: CCOC(=O)[C@H](CCc1ccccc1)N[C@@H](C)C(=O)N1C2CCCCC2C[C@H]1C(=O)O (stereo partly drawn)
Decrease in mean arterial pressure (Rattus norvegicus [2]): 46%

SMILES: CCOC(=O)C(CCc1ccccc1)[S+]([O-])C(C)C(=O)N1C2CCCCC2C[C@H]1C(=O)O (stereo partly drawn)
Decrease in mean arterial pressure (Rattus norvegicus [5]): 10% | Decrease in mean arterial pressure (Rattus norvegicus [6]): No significant activity

SMILES: CC(OC(CCc1ccccc1)C(=O)O)C(=O)N1CCCC1C(=O)O (stereo not drawn)
Decrease in mean arterial pressure (Rattus norvegicus [7]): No significant activity | Decrease in mean arterial pressure (Rattus norvegicus [3]): 9%

SMILES: CCOC(=O)[C@H](CCc1ccccc1)N[C@@H](C)C(=O)N1Cc2ccccc2C[C@H]1C(=O)O
Decrease in mean arterial pressure (Rattus norvegicus [8]): 54%

IC50 [1]: No significant activity
SMILES: CCOC(=O)C(CCc1ccccc1)S(=O)(=O)C(C)C(=O)N1CCC[C@H]1C(=O)O (stereo partly drawn)

IC50 [1]: No significant activity
SMILES: CC(SC(CCc1ccccc1)C(=O)O)C(=O)NC1(C(=O)O)CCC(c2ccccc2)CC1 (stereo not drawn)

SMILES: CCOC(=O)C(CCc1ccccc1)OC(C)C(=O)N1C(C(=O)O)CC2CCCCC21 (stereo not drawn)
Decrease in mean arterial pressure (Rattus norvegicus [7]): No significant activity | Decrease in mean arterial pressure (Rattus norvegicus [3]): 12%

SMILES: CCOC(=O)C(CCc1ccccc1)OC(C)C(=O)N1CCCC1C(=O)O (stereo not drawn)
Decrease in mean arterial pressure (Rattus norvegicus [5]): 3% | Decrease in mean arterial pressure (Rattus norvegicus [7]): No significant activity
